ChEMBL document CHEMBL2380256, “Discovery of novel Jak2-Stat pathway inhibitors with extended residence time on target” (Bioorg Med Chem Lett, 2013)
One block for each compound: values may come before it. Calls of active or inactive are those of the source. The calls are words filed in the database; no cut-off is given here.

Assays:
[1] = Growth inhibition of mouse BA/F3 cells transfected with JAK3 TEL domain after 24 hrs by Alamar Blue assay; assay type: functional, cell-based; details: BaF3, 24 h
[2] = Growth inhibition of mouse BA/F3 cells transfected with JAK2 TEL domain after 24 hrs by Alamar Blue assay; assay type: functional; details: BaF3, 24 h
[3] = biological target: T1, Tyrosine-protein kinase JAK3 (Homo sapiens, UniProt P52333); assay: Inhibition of JAK3 (unknown origin) using biotinylated poly-EY peptide as substrate after 60 mins by HTRF assay
T1 sequence (P52333 whole entry): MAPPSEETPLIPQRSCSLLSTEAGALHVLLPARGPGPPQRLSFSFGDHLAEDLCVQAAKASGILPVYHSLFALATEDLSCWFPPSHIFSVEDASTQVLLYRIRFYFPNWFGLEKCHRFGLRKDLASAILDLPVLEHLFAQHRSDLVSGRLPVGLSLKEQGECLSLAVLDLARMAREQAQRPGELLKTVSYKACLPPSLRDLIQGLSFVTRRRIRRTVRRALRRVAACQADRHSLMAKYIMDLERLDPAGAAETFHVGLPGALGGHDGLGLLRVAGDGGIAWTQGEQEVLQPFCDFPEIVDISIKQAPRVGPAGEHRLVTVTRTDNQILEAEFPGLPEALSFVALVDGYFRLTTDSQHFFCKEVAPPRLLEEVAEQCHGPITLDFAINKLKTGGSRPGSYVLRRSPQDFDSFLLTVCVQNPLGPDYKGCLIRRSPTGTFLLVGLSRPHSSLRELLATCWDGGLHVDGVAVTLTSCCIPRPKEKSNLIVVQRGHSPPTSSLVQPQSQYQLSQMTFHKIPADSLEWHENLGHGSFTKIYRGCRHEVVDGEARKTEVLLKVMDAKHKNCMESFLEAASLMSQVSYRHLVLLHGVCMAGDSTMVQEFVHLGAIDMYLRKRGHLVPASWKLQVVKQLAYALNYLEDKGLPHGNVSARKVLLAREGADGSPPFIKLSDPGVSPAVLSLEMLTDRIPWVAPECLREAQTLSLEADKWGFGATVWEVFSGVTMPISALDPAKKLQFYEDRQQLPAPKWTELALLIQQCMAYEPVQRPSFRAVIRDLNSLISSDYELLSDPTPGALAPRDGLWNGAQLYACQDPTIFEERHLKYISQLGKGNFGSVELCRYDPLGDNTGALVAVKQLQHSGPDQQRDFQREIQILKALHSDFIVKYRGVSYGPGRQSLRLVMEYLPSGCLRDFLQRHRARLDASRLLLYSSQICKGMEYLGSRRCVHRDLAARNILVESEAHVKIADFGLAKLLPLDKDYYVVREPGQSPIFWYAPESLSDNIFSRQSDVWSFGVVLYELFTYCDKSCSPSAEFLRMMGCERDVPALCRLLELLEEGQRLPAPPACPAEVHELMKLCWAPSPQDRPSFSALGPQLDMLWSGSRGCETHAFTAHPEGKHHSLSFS

[4] = biological target: T2, Tyrosine-protein kinase JAK2 (Homo sapiens, UniProt O60674); assay: Inhibition of JAK2 (unknown origin) using biotinylated TYK2 peptide as substrate after 60 mins
T2 sequence (O60674 whole entry): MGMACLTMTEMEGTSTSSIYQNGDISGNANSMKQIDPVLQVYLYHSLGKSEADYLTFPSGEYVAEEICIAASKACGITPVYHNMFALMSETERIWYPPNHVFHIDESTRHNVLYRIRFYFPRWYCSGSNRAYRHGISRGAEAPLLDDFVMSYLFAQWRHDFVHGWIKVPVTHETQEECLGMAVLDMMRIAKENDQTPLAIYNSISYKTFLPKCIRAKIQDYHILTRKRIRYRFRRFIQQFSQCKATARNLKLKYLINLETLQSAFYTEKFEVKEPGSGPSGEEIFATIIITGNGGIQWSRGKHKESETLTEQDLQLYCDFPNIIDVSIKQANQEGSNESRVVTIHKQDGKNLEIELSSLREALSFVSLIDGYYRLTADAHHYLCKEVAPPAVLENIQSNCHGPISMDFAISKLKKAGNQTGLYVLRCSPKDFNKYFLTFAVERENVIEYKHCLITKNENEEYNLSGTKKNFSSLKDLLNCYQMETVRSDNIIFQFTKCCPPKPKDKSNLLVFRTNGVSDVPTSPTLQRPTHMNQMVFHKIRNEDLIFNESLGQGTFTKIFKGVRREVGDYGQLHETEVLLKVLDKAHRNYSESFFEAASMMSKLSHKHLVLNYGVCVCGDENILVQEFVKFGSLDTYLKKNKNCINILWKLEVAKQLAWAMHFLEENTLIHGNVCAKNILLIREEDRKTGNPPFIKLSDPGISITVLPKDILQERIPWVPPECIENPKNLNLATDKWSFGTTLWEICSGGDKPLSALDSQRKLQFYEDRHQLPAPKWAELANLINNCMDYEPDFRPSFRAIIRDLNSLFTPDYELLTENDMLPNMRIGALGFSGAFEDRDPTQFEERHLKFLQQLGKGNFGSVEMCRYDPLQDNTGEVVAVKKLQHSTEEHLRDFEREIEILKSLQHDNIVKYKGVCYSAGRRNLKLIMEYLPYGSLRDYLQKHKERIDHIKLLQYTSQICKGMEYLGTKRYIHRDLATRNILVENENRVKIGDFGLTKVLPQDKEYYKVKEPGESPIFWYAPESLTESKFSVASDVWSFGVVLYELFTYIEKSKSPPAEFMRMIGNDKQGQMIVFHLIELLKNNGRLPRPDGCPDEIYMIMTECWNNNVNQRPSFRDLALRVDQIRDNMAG

Homo sapiens = species: Homo sapiens; assay: Selectivity ratio of IC50 for JAK3 (unknown origin) to IC50 for JAK2 (unknown origin)
Summary of the method: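 Jak2 and Jak3 enzyme IC50s determined at 5 mM ATP; the ratio is the Jak3 IC50 divided by the Jak2 IC50.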

[5] = Total plasma concentration in nude mouse allografted with mouse Ba/F3 cells expressing JAK2 TEL domain at 5 mg/kg, po qd measured at 6 hrs; assay type: ADME, organism-based, BaF3; design: dose 5 mg/kg, route oral
Summary of the method: (§1)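 Female nude mice implanted intravenously with Ba/F3 TEL-JAK2 cells on day 0 and dosed orally on day 10. Total plasma drug concentration was measured at the stated times post-dose, averaged over n = 3 per dose and time point.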

[6] = Total plasma concentration in nude mouse allografted with mouse Ba/F3 cells expressing JAK2 TEL domain at 5 mg/kg, po qd measured at 2 hrs; assay type: ADME, organism-based, BaF3; design: dose 5 mg/kg, route oral; summary of the method: as §1
[7] = Total plasma concentration in nude mouse allografted with mouse Ba/F3 cells expressing JAK2 TEL domain at 10 mg/kg, po qd measured at 2 hrs; assay type: ADME, organism-based, BaF3; design: dose 10 mg/kg, route oral; summary of the method: as §1
[8] = Total plasma concentration in nude mouse allografted with mouse Ba/F3 cells expressing JAK2 TEL domain at 10 mg/kg, po qd measured at 6 hrs; assay type: ADME, organism-based, BaF3; design: dose 10 mg/kg, route oral; summary of the method: as §1
[9] = Fraction unbound in nude mouse plasma allografted with mouse Ba/F3 cells expressing JAK2 TEL domain at 5 to 10 mg/kg, po qd after 6 hrs; assay type: ADME, organism-based, BaF3; design: dose 5-10 mg/kg, route oral
Mus musculus [10] = assay: In vivo inhibition of JAK2 TEL domain (unknown origin) transfected in mouse Ba/F3 cells allografted in nude mouse assessed as inhibition of STAT5 phosphorylation at 5 mg/kg, po qd after 6 hrs; assay type: functional, organism-based; design: dose 5 mg/kg; details: BaF3
Summary of the method: (§2)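 Female nude mice implanted intravenously with Ba/F3 TEL-JAK2 cells on day 0 and given a single oral dose on day 10. pStat5 was measured at the stated times post-dose. % inhibition was scaled between vehicle and a control inhibitor as maximum and minimum, with n = 3 per dose and time point, reported as mean ±SD.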

Mus musculus [11] = assay: In vivo inhibition of JAK2 TEL domain (unknown origin) transfected in mouse Ba/F3 cells allografted in nude mouse assessed as inhibition of STAT5 phosphorylation at 10 mg/kg, po qd after 6 hrs relative to vehicle-treated control; assay type: functional; details: BaF3, 6 h; summary of the method: as §2
Hepatocyte = assay: Metabolic stability in human hepatocytes measured per 10^6 cells; assay type: ADME, cell-based
[12] = Volume of distribution at steady state in beagle dog at 5 mg/kg, po and 2.5 mg/kg, iv; assay type: ADME, organism-based, Canis lupus familiaris; details: in vivo, read-out: Vdss
Summary of the method: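 Male Beagle dogs. Oral 5 mg/kg in 0.1% HPMC; intravenous 2.5 mg/kg in HP-β-CD.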

[13] = Volume of distribution at steady state in CD1 mouse at 10 mg/kg, po and 3 mg/kg, iv; assay type: ADME, organism-based; details: in vivo, read-out: Vdss
Summary of the method: (§3)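 Single-dose PK: female CD-1 mice and male Han Wistar rats, 10 mg/kg po in 0.1% HPMC and 3 mg/kg iv in DMA/PEG/saline 40/40/20.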

[14] = Volume of distribution at steady state in Han Wistar rat at 10 mg/kg, po and 3 mg/kg, iv; assay type: ADME, organism-based; details: in vivo, read-out: Vdss
[15] = Clearance in beagle dog at 5 mg/kg, po and […] mg/kg, iv; assay type: ADME, organism-based, Canis lupus familiaris; details: in vivo, 2.5 mg/kg
[16] = Clearance in CD1 mouse at 10 mg/kg, po and 3 mg/kg, iv; assay type: ADME, organism-based; details: in vivo; summary of the method: as §3
[17] = Clearance in Han Wistar rat at 10 mg/kg, po and 3 mg/kg, iv; assay type: ADME, organism-based; details: in vivo; summary of the method: as §3
[18] = AUC in beagle dog at 5 mg/kg, po and […] mg/kg, iv; assay type: ADME, organism-based, Canis lupus familiaris; details: plasma
[19] = AUC in CD1 mouse at 10 mg/kg, po and 3 mg/kg, iv; assay type: ADME, organism-based; details: plasma; summary of the method: as §3
[20] = AUC in Han Wistar rat at 10 mg/kg, po and 3 mg/kg, iv; assay type: ADME, organism-based; details: plasma; summary of the method: as §3
[21] = Oral bioavailability in beagle dog at 5 mg/kg; assay type: ADME, organism-based, Canis lupus familiaris; details: in vivo
Summary of the method: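 Male Beagle dogs received 5 mg/kg po (0.1% HPMC) and 2.5 mg/kg iv (HP-β-CD). %F = (AUCpo × DoseIV)/(AUCIV × Dosepo) × 100.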

[22] = Oral bioavailability in CD1 mouse at 10 mg/kg; assay type: ADME, organism-based; details: in vivo
Summary of the method: (§4)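 Oral bioavailability in female CD-1 mice and male Han Wistar rats: 10 mg/kg po (0.1% HPMC) versus 3 mg/kg iv (DMA/PEG/saline 40/40/20). %F = (AUCpo × DoseIV)/(AUCIV × Dosepo) × 100.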

[23] = Oral bioavailability in Han Wistar rat at 10 mg/kg; assay type: ADME, organism-based; details: in vivo; summary of the method: as §4
[24] = Growth inhibition of human UKE1 cells harboring JAK2 V617F mutant after 2 days by [3H]-thymidine incorporation assay; assay type: functional
SET-2 = assay: Growth inhibition of human SET2 harboring JAK2 V617F mutant after 24 hrs by Alamar Blue assay; assay type: functional; details: SET-2, 24 h
[25] = biological target: T2, Tyrosine-protein kinase JAK2; assay: Competitive inhibition of JAK2 (unknown origin)

IC50 [3]: 87 nM
IC50 [4]: 4 nM
SMILES: Cc1cc(Nc2nc(O[C@@H](C)c3ccc(F)cn3)c(F)c(N3CCOCC3)n2)n[nH]1
GI50 ([1]; read-out: GI50): 240 nM
GI50 [2]: 16 nM

IC50 [3]: 20 nM
IC50 [4]: 3 nM
SMILES: Cc1cc(Nc2nc(N[C@@H](C)c3ccc(F)cn3)c(F)c(N3CCN(S(C)(=O)=O)CC3)n2)n[nH]1
GI50 [1]: 50 nM

IC50 [3]: 30 nM
IC50 [4]: 4 nM
SMILES: Cc1cc(Nc2nc(N[C@@H](C)c3ccc(F)cn3)c(F)c(N3CCNCC3)n2)n[nH]1
GI50 [1]: 480 nM

Ratio IC50 (Homo sapiens): > 10000
SMILES: Cc1cc(Nc2nc(N[C@@H](C)c3ncc(F)cn3)nc(N3CCOCC3)c2F)n[nH]1

IC50 [3]: 95 nM
IC50 [4]: 5 nM
SMILES: Cc1cc(Nc2nc(N[C@@H](C)c3ncc(F)cn3)cc(N3CCOCC3)n2)n[nH]1
GI50 [2]: 58 nM

IC50 [3]: 15 nM
SMILES: Cc1cc(Nc2nc(N[C@@H](C)c3ccc(F)cn3)c(F)c(N3CCN(C)CC3)n2)n[nH]1
GI50 ([1]; read-out: GI50): 380 nM

IC50 [3]: > 30000 nM
IC50 [4]: 25 nM
SMILES: Cc1cnc(Nc2nc(N[C@@H](C)c3ncc(F)cn3)nc(N3CCOCC3)c2F)s1
GI50 ([1]; read-out: GI50): 4900 nM
GI50 [2]: 30 nM

concentration at 6 h [5]: 180 ng/mL
concentration at 2 h [6]: 325 ng/mL
concentration at 2 h [7]: 551 ng/mL
concentration at 6 h [8]: 246 ng/mL
fraction unbound at 6 h [9]: 0.16
Stability (Hepatocyte): < 2 µL/min/1e6 cells
Vd [12]: 2.4 L/kg
Vd [13]: 1.4 L/kg
Vd [14]: 1.6 L/kg
clearance [15]: 13 mL/min/kg
clearance [16]: 17 mL/min/kg
clearance [17]: 11 mL/min/kg
AUC [18]: 8.5 µM·h
AUC [19]: 14.7 µM·h
AUC [20]: 27.5 µM·h
bioavailability [21]: 56%
bioavailability [22]: 64%
bioavailability [23]: 74%
Ki [25]: 0.72 nM
IC50 [3]: 20 nM
IC50 [4]: < 3 nM
SMILES: Cc1cc(Nc2nc(O[C@@H](C)c3ncc(F)cn3)c(F)c(N3CCOCC3)n2)n[nH]1
inhibition (Mus musculus [10]): Active
inhibition in vivo at 10 mg/kg (Mus musculus [11]): > 80%
GI50 [24]: 50 nM
GI50 (SET-2): 78 nM
GI50 ([1]; read-out: GI50): 690 nM
GI50 [2]: 6 nM

Ratio IC50 (Homo sapiens): 76
SMILES: Cc1cc(Nc2nc(N[C@@H](C)c3ncc(F)cn3)c(F)c(N3CCOCC3)n2)n[nH]1
GI50 ([1]; read-out: GI50): 390 nM
GI50 [2]: 15 nM
